Bioassay records deposited in PubChem by The Scripps Research Institute Molecular Screening Center.
Compounds with a hit are over-represented: about 1.3% of the library has one in this group of screens.
PP1 counter = PP1-alpha (human) inhibition in PP5 counter-screen; AID 2235; P62136; purified PP1alpha, OMFP fluorescence; inhibition, % at 6.7 µM; hit rate 0.9% among 320,000;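 active = inhibition above the mean inhibition of all tested compounds plus 3 SD, computed separately for each screening campaign, cut at about 15% in these data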
NR2E3 ag-1 = human photoreceptor-specific nuclear receptor agonism. AID 602229. CHO-S Gal4-NCOR/VP16-NR2E3 two-hybrid, luciferase. hit rate 0.35% among 360,000. inhibition of corepressor binding, % at 3.98 µM;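 active = inhibition above the mean of all tested compounds plus 3 SD, cut at about 70% in these data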;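 also: 0% = DMSO with NR2E3 transfected cells and 100% = cells lacking NR2E3 construct; higher means lower luciferase signal from less NR2E3 corepressor binding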
NR2E3 ag-2 = NR2E3 (human) agonism | Q9Y5X4 | GST-NR2E3/biotin-RetCOR TR-FRET, 1536-well | inhibition of corepressor binding, % at 4.78 µM | hit rate 0.12% among 320,000;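 active = percent inhibition above the cutoff of mean plus 3 SD of all tested compounds, set per screening campaign, cut at about 20% in these data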;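 also: 0% = DMSO wells and 100% = biotin wells as full block of FRET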
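Material: NR2E3–RetCOR corepressor complex / Amount: 1.35 nM GST-NR2E3 / Medium: Tris pH 7.5 / Compound: single nominal compound dose of 4.8 µM / Incubation: 5 h at 4 °C / Technique: TR-FRET, Eu(K)-anti-GST donor, streptavidin-D2 acceptor, ex 340, em 617/671 nm / Read-out basis: percent loss of FRET ratio relative to control wells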
PP5 inh = PP5 (human) phosphatase inhibition; purified PP5c, OMFP substrate fluorescence; AID 1987; inhibition, % at 6.7 µM; P53041; hit rate 0.18% among 320,000;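 active = inhibition above the campaign's mean inhibition across all tested compounds plus 3 SD, cut at about 9.5% in these data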;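 also: 0% = DMSO only and 100% = 100 µM cantharidin control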
Target sequence (P53041 whole entry, looked up): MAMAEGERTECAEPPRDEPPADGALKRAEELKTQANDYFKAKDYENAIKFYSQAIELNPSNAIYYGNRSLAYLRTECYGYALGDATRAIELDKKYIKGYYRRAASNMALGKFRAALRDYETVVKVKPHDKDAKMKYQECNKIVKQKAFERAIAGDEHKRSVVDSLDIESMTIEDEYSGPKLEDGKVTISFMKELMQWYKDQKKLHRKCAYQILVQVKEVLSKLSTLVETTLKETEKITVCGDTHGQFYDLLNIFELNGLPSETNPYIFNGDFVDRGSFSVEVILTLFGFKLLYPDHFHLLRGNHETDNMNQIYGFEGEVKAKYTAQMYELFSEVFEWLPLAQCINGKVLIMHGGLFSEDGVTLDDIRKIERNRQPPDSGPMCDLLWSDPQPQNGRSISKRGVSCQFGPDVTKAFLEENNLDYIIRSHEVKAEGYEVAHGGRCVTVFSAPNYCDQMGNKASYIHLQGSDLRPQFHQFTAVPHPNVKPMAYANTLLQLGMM
NR2E3 ag conf = NR2E3 agonism confirmed in two-hybrid assay; shares compounds with NR2E3 ag-1; CHO-S mammalian two-hybrid NR2E3-NCOR, luciferase luminescence; inhibition, % at 3.98 µM; hit rate 51% among 2,300; AID 624378;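 active = average inhibition above a cutoff equal to the mean inhibition of all tested compounds plus one SD, cut at about 70% in these data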;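 also: 0% = DMSO in NR2E3 cells and 100% = DMSO in cells lacking NR2E3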
VP16 counter = GAL4-VP16 reporter inhibition in NR2E3 agonist counterscreen | shares compounds with NR2E3 ag-1 | CHO-S GAL4-VP16 luciferase reporter, luminescence | inhibition, % at 3.98 µM | hit rate 29% among 2,300;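 active = mean inhibition above a cutoff equal to the average over all tested compounds plus one standard deviation, cut at about 70% in these data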;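 also: luciferase from a UAS reporter driven by GAL4-VP16 transactivation; 0% = DMSO with VP16-transfected cells and 100% = DMSO with cells lacking VP16; higher means less reporter light so more repression of VP16 activity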
* marks the source's active call; other numbers are inactive results.

Screening Cc1ccc(OCC(=O)c2cc(C)n(Cc3cccs3)c2C)c([N+](=O)[O-])n1 returned PP1 counter 5, NR2E3 ag-1 84*, NR2E3 ag-2 1, PP5 inh 6, NR2E3 ag conf 93* and VP16 counter 88*.
OC(CN(Cc1ccccc1)Cc1ccccc1)c1ccccc1 (centres undefined) was read as NR2E3 ag-1 -15.
Screening CC(C)Cn1c(N)c(C(=O)COC(=O)CC23CC4CC(CC(C4)C2)C3)c(=O)n(C)c1=O returned PP1 counter 0, NR2E3 ag-1 94*, NR2E3 ag-2 3, PP5 inh 2, NR2E3 ag conf 93* and VP16 counter 76*.
Screening O=C(NCCc1ccccc1)/C(=C\c1ccc([N+](=O)[O-])cc1)NC(=O)c1ccco1 returned PP1 counter -9, NR2E3 ag-1 -12, NR2E3 ag-2 4 and PP5 inh 2.
`CCC(=O)N1CCc2cc(S(=O)(=O)CCC(=O)N3CCN(c4ccc(Cl)cc4)CC3)ccc21` gave PP1 counter 2, NR2E3 ag-1 60, NR2E3 ag-2 0, PP5 inh 1, NR2E3 ag conf 70 and VP16 counter 44.
Cc1cc(C)nc(SCC(=O)Nc2sc3c(c2C#N)CCC(C)C3)n1 (centres undefined) was read as PP1 counter 1, NR2E3 ag-1 71*, NR2E3 ag-2 -3, PP5 inh 2, NR2E3 ag conf 74* and VP16 counter 77*.
`C/C(=N\NC(=O)CC#N)C1COc2ccccc2O1` (centres undefined) gave PP1 counter -6, NR2E3 ag-1 -5, NR2E3 ag-2 3 and PP5 inh -1.
`c1ccc(CNc2nc(NCCc3ccncc3)c3sccc3n2)cc1` gave NR2E3 ag-1 81*, NR2E3 ag conf 52 and VP16 counter 55.
Screening Cc1cc(=O)[nH]c(SCc2cccc3ccccc23)n1 returned PP1 counter -1, NR2E3 ag-1 71*, NR2E3 ag-2 -2, PP5 inh 1, NR2E3 ag conf 80* and VP16 counter 57.
Screening O=C(c1cccc(C(=O)N2CCN(c3ncccn3)CC2)c1)N1CCN(c2ncccn2)CC1 returned PP1 counter -3, NR2E3 ag-1 -15, NR2E3 ag-2 1 and PP5 inh 0.
COc1cc2cc(C(=O)Nc3ccc4c(c3)OCCO4)[nH]c2cc1OC was read as PP1 counter -2, NR2E3 ag-1 57, NR2E3 ag-2 3, PP5 inh 5, NR2E3 ag conf 34 and VP16 counter -4.
For COc1cccc(CN(C)C(=O)c2cccc(S(=O)(=O)N3CCN(Cc4ccccc4)CC3)c2)c1OC the results were NR2E3 ag-1 63, NR2E3 ag conf 66 and VP16 counter 46.
Screening CCN(CC)S(=O)(=O)c1ccc(N2CCN(c3ccccc3OC)CC2)c(N)c1 returned PP1 counter 5, NR2E3 ag-1 105*, NR2E3 ag-2 2, PP5 inh 2, NR2E3 ag conf 93* and VP16 counter 74*.
`CCOc1ccc(NS(=O)(=O)c2ccc(C(=O)N3CCCCCC3)cc2)cc1` gave PP1 counter 0, NR2E3 ag-1 73*, NR2E3 ag-2 -4, PP5 inh 2, NR2E3 ag conf 23 and VP16 counter 47.
Screening CC(C)C[C@@H](CN1CCC[C@@H]1CN1C(=S)NC[C@@H]1Cc1ccc(O)cc1)N1C[C@H](Cc2ccc(O)cc2)N(CC2CCCCC2)C1=S returned NR2E3 ag-1 54, NR2E3 ag conf 14 and VP16 counter 19.
`Cc1ccc(/C=C2\SC(=S)N(CCCC(=O)Nc3cccc(C(=O)O)c3)C2=O)cc1` gave PP1 counter 0, NR2E3 ag-1 85*, NR2E3 ag-2 2, PP5 inh 3, NR2E3 ag conf 40 and VP16 counter 89*.
`Cc1cccc(-n2ncc3c(N(C)C4CCCCC4)ncnc32)c1` gave PP1 counter 1, NR2E3 ag-1 73*, NR2E3 ag-2 -1, PP5 inh -3, NR2E3 ag conf 46 and VP16 counter 44.
O=C(Cc1ccc(Br)cc1)Nc1ncc([N+](=O)[O-])s1 was read as PP1 counter 5, NR2E3 ag-1 72*, NR2E3 ag-2 1, PP5 inh 1, NR2E3 ag conf 97* and VP16 counter 60.
`O=c1c(Cl)c(N2CCC3(CC2)OCCO3)cnn1C12CC3CC(CC(C3)C1)C2` gave PP1 counter -5, NR2E3 ag-1 37, NR2E3 ag-2 0 and PP5 inh -2.
For CC(=O)NC(c1ccc(Cl)cc1Cl)c1ccc2cccnc2c1O (centres undefined) the results were NR2E3 ag-1 -12.
CCC1Sc2ccc(S(=O)(=O)Nc3ccc(OC)cc3)cc2NC1=O (centres undefined) was read as PP1 counter 2, NR2E3 ag-1 60, NR2E3 ag-2 4, PP5 inh 3, NR2E3 ag conf 45 and VP16 counter 52.
For Cc1cc(C2=NNC(=NC3CC3)SC2)c(C)n1-c1ccccc1F the results were PP1 counter 14, NR2E3 ag-1 94*, NR2E3 ag-2 1, PP5 inh 2, NR2E3 ag conf 89* and VP16 counter 91*.
`Cc1ccc(N(CC(=O)N2CCCCCC2)S(C)(=O)=O)c(C)c1` gave NR2E3 ag-1 -4.
CCOc1cc(-c2sc(Nc3ccccc3)n[n+]2C)ccc1OC was read as PP1 counter -2, NR2E3 ag-1 -33, NR2E3 ag-2 2 and PP5 inh 2.
For CC(C)n1c(-c2ccc(C(C)(C)C)cc2)n[nH]c1=S the results were PP1 counter 2, NR2E3 ag-1 79*, NR2E3 ag-2 2, PP5 inh 2, NR2E3 ag conf 84* and VP16 counter 70.
`O=C1CCCN1c1ccc(S(=O)(=O)NCCOc2ccccc2)cc1` gave PP1 counter -2, NR2E3 ag-1 57, NR2E3 ag-2 -2, PP5 inh 0, NR2E3 ag conf 0 and VP16 counter 22.
For COc1ccc(/C(C)=N/Nc2ccc(C(=O)O)cc2)c(OC)c1 the results were PP1 counter -1, NR2E3 ag-1 -32, NR2E3 ag-2 4 and PP5 inh 0.
Cc1ccccc1-c1cc2nc(NCCN3CCNC3=O)n(C)c(=O)c2s1 was read as NR2E3 ag-1 -19.
Cc1cccc(C(=O)OCC(=O)c2c(N)n(CC(C)C)c(=O)n(C)c2=O)c1[N+](=O)[O-] was read as PP1 counter -4, NR2E3 ag-1 50, NR2E3 ag-2 0, PP5 inh 2, NR2E3 ag conf 40 and VP16 counter 45.
For OC(c1ccc(CN2CCCCC2)cc1)c1ncc(-c2ccccc2)[nH]1 (centres undefined) the results were NR2E3 ag-1 14.
Screening COc1ccc(CC(=O)Nc2cccc(S(=O)(=O)N3CCCCCC3)c2)cc1OC returned PP1 counter 1, NR2E3 ag-1 80*, NR2E3 ag-2 -3, PP5 inh 2, NR2E3 ag conf 90* and VP16 counter 77*.
